# Source: PMC3038628 (Journal of molecular biology, 2010)
# Key:
# [1] = FRET assay of NBD-Toc transfer from α-TTP variants to SUVs; assay type: biochemical; conditions: for Rate of NBD-Toc transfer to SUV, Rate: PC vesicles, 0.225 μM NBD-Toc, 2 μM α-TTP, 100 μM vesicles, room temperature; for Rate of NBD-Toc transfer to SUV, Rate^mut/Rate^wt: relative to wild type; for Reduction of rate of transfer to SUVs: reduction relative to wild type
# Summary of the method: (§1)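 Each protein (4 μM) was preloaded with 0.45 μM NBD-Toc for 15 min in SET buffer (pH 7.4). It was then stopped-flow mixed at room temperature with 200 μM acceptor vesicles of 97% liver PC and 3% TRITC-PE (finals 0.225 μM, 2 μM, 100 μM). Vesicles were sonicated SUVs (~60 nm) or extruded LUVs (150 nm). NBD quench was normalised to initial fluorescence and fitted single-exponentially.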
# [2] = FRET assay of NBD-Toc transfer from α-TTP variants to LUVs; assay type: biochemical; conditions: for Rate of NBD-Toc transfer to LUV, Rate: PC vesicles, 0.225 μM NBD-Toc, 2 μM α-TTP, 100 μM vesicles, room temperature; for Rate of NBD-Toc transfer to LUV, Rate^mut/Rate^wt: relative to wild type
# Summary of the method: as §1
# [3] = Dual polarization interferometry of protein adsorption to immobilized bilayer; assay type: binding; conditions: for Ads^mut/Ads^wt (0.50 μM injection): 0.50 μM protein injection; for Ads^mut/Ads^wt (1.0 μM injection): 1.0 μM protein injection; for Fold change in affinity: relative to wild type; for Adsorption/binding to immobilized bilayers by DPI, % of wild type: injection concentration not stated
# Summary of the method: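 Recombinant α-TTP (E. coli BL21(DE3), glutathione affinity, thrombin-cleaved) was dialysed 1 h at 4 °C into pH 7.4 phosphate/137 mM NaCl buffer. It was injected at 25 μl/min for 8 min over a 90:10 DOPC:DOPS bilayer on a silicon oxynitride chip at 20 °C. Adsorbed mass was measured at 0.5 and 1.0 μM in quadruplicate, two channels each. Kd came from fitting Bmax against concentration.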
molecule,measurement,setting,value
"WT: human α-tocopherol transfer protein, wild type, expressed in E. coli as GST fusion and cleaved","Rate of NBD-Toc transfer to SUV, Rate",[1],0.127 ± 0.012 s⁻¹
same,"Rate of NBD-Toc transfer to SUV, Rate^mut/Rate^wt",[1],100%
same,Reduction of transfer rate with LUVs versus SUVs,[2]; LUVs compared with SUVs,8 fold
same,"Rate of NBD-Toc transfer to LUV, Rate",[2],0.016 ± 0.002 s⁻¹
same,"Rate of NBD-Toc transfer to LUV, Rate^mut/Rate^wt",[2],100%
same,Ads^mut/Ads^wt (0.50 μM injection),[3],1
same,Ads^mut/Ads^wt (1.0 μM injection),[3],1
same,Fold change in affinity,[3],0
"M264D: α-TTP mutant; surface methionine replaced with aspartate in a region predicted distant from the membrane plane (protein, UniProt P49638 1-278, looked up, variant M264D) Alpha-tocopherol transfer …: MAEARSQPSAGPQLNALPDHSPLLQPGLAALRRRAREAGVPLAPLPLTDSFLLRFLRARDFDLDLAWRLLKNYYKWRAECPEISADLHPRSIIGLLKAGYHGVLRSRDPTGSKVLIYRIAHWDPKVFTAYDVFRVSLITSELIVQEVETQRNGIKAIFDLEGWQFSHAFQITPSVAKKIAAVLTDSFPLKVRGIHLINEPVIFHAVFSMIKPFLTEKIKERIHMHGNNYKQSLLQHFPDILPLEYGGEEFSMEDICQEWTNFIDKSEDYLSSISESIQ","Rate of NBD-Toc transfer to SUV, Rate",[1],0.116 ± 0.013 s⁻¹
same,Reduction of rate of transfer to SUVs,[1],9%
same,"Rate of NBD-Toc transfer to SUV, Rate^mut/Rate^wt",[1],91%
same,"Rate of NBD-Toc transfer to LUV, Rate",[2],0.008 ± 0.001 s⁻¹
same,Reduction of rate of ligand deposition in LUVs,[2]; reduction relative to wild type,50%
same,"Rate of NBD-Toc transfer to LUV, Rate^mut/Rate^wt",[2],50%
same,Ads^mut/Ads^wt (0.50 μM injection),[3],0.66
same,Ads^mut/Ads^wt (1.0 μM injection),[3],0.81
"V206A: α-TTP mutant, Val206 to Ala (protein, UniProt P49638 1-278, looked up, variant V206A) Alpha-tocopherol transfer …: MAEARSQPSAGPQLNALPDHSPLLQPGLAALRRRAREAGVPLAPLPLTDSFLLRFLRARDFDLDLAWRLLKNYYKWRAECPEISADLHPRSIIGLLKAGYHGVLRSRDPTGSKVLIYRIAHWDPKVFTAYDVFRVSLITSELIVQEVETQRNGIKAIFDLEGWQFSHAFQITPSVAKKIAAVLTDSFPLKVRGIHLINEPVIFHAAFSMIKPFLTEKIKERIHMHGNNYKQSLLQHFPDILPLEYGGEEFSMEDICQEWTNFIMKSEDYLSSISESIQ","Rate of NBD-Toc transfer to SUV, Rate",[1],0.154 ± 0.012 s⁻¹
same,"Rate of NBD-Toc transfer to SUV, Rate^mut/Rate^wt",[1],121%
same,"Rate of NBD-Toc transfer to LUV, Rate",[2],0.016 ± 0.002 s⁻¹
same,"Rate of NBD-Toc transfer to LUV, Rate^mut/Rate^wt",[2],100%
same,Ads^mut/Ads^wt (0.50 μM injection),[3],0.93
same,Ads^mut/Ads^wt (1.0 μM injection),[3],1.14
"I202D: α-TTP mutant, Ile202 to Asp (helix A10) (protein, UniProt P49638 1-278, looked up, variant I202D) Alpha-tocopherol transfer …: MAEARSQPSAGPQLNALPDHSPLLQPGLAALRRRAREAGVPLAPLPLTDSFLLRFLRARDFDLDLAWRLLKNYYKWRAECPEISADLHPRSIIGLLKAGYHGVLRSRDPTGSKVLIYRIAHWDPKVFTAYDVFRVSLITSELIVQEVETQRNGIKAIFDLEGWQFSHAFQITPSVAKKIAAVLTDSFPLKVRGIHLINEPVDFHAVFSMIKPFLTEKIKERIHMHGNNYKQSLLQHFPDILPLEYGGEEFSMEDICQEWTNFIMKSEDYLSSISESIQ","Rate of NBD-Toc transfer to SUV, Rate",[1],0.028 ± 0.002 s⁻¹
same,Reduction of rate of transfer to SUVs,[1],78%
same,"Rate of NBD-Toc transfer to SUV, Rate^mut/Rate^wt",[1],22%
same,"Rate of NBD-Toc transfer to LUV, Rate",[2],0.005 ± 0.002 s⁻¹
same,"Rate of NBD-Toc transfer to LUV, Rate^mut/Rate^wt",[2],31%
same,Ads^mut/Ads^wt (0.50 μM injection),[3],0.29
same,Ads^mut/Ads^wt (1.0 μM injection),[3],0.27
same,Fold change in affinity,[3],5
"F165D/M209D: α-TTP double mutant (protein, UniProt P49638 1-278, looked up, variant F165D M209D) Alpha-tocopherol transfer …: MAEARSQPSAGPQLNALPDHSPLLQPGLAALRRRAREAGVPLAPLPLTDSFLLRFLRARDFDLDLAWRLLKNYYKWRAECPEISADLHPRSIIGLLKAGYHGVLRSRDPTGSKVLIYRIAHWDPKVFTAYDVFRVSLITSELIVQEVETQRNGIKAIFDLEGWQDSHAFQITPSVAKKIAAVLTDSFPLKVRGIHLINEPVIFHAVFSDIKPFLTEKIKERIHMHGNNYKQSLLQHFPDILPLEYGGEEFSMEDICQEWTNFIMKSEDYLSSISESIQ","Rate of NBD-Toc transfer to SUV, Rate",[1],0.034 ± 0.003 s⁻¹
same,"Rate of NBD-Toc transfer to SUV, Rate^mut/Rate^wt",[1],27%
same,"Rate of NBD-Toc transfer to LUV, Rate",[2],0.010 ± 0.001 s⁻¹
same,"Rate of NBD-Toc transfer to LUV, Rate^mut/Rate^wt",[2],62%
same,Ads^mut/Ads^wt (0.50 μM injection),[3],0.01
same,Ads^mut/Ads^wt (1.0 μM injection),[3],0.18
"M209A: α-TTP mutant, Met209 to Ala (protein, UniProt P49638 1-278, looked up, variant M209A) Alpha-tocopherol transfer …: MAEARSQPSAGPQLNALPDHSPLLQPGLAALRRRAREAGVPLAPLPLTDSFLLRFLRARDFDLDLAWRLLKNYYKWRAECPEISADLHPRSIIGLLKAGYHGVLRSRDPTGSKVLIYRIAHWDPKVFTAYDVFRVSLITSELIVQEVETQRNGIKAIFDLEGWQFSHAFQITPSVAKKIAAVLTDSFPLKVRGIHLINEPVIFHAVFSAIKPFLTEKIKERIHMHGNNYKQSLLQHFPDILPLEYGGEEFSMEDICQEWTNFIMKSEDYLSSISESIQ","Rate of NBD-Toc transfer to SUV, Rate",[1],0.140 ± 0.012 s⁻¹
same,Effect on rate of NBD-Toc transfer to SUVs (in words),[1]; compared with wild type or single mutants,essentially no effect
same,"Rate of NBD-Toc transfer to SUV, Rate^mut/Rate^wt",[1],110%
same,"Rate of NBD-Toc transfer to LUV, Rate",[2],0.025 ± 0.005 s⁻¹
same,"Rate of NBD-Toc transfer to LUV, Rate^mut/Rate^wt",[2],156%
same,Ads^mut/Ads^wt (0.50 μM injection),[3],1.01
same,Ads^mut/Ads^wt (1.0 μM injection),[3],1.12
"R192H: naturally-occurring α-TTP mutant associated with heritable mild vitamin E deficiency in humans (protein, UniProt P49638 1-278, looked up, variant R192H) Alpha-tocopherol transfer …: MAEARSQPSAGPQLNALPDHSPLLQPGLAALRRRAREAGVPLAPLPLTDSFLLRFLRARDFDLDLAWRLLKNYYKWRAECPEISADLHPRSIIGLLKAGYHGVLRSRDPTGSKVLIYRIAHWDPKVFTAYDVFRVSLITSELIVQEVETQRNGIKAIFDLEGWQFSHAFQITPSVAKKIAAVLTDSFPLKVHGIHLINEPVIFHAVFSMIKPFLTEKIKERIHMHGNNYKQSLLQHFPDILPLEYGGEEFSMEDICQEWTNFIMKSEDYLSSISESIQ","Rate of NBD-Toc transfer to SUV, Rate",[1],0.106 ± 0.008 s⁻¹
same,"Rate of NBD-Toc transfer to SUV, Rate^mut/Rate^wt",[1],83%
same,"Rate of NBD-Toc transfer to LUV, Rate",[2],0.012 ± 0.003 s⁻¹
same,"Rate of NBD-Toc transfer to LUV, Rate^mut/Rate^wt",[2],75%
same,Ads^mut/Ads^wt (0.50 μM injection),[3],1.58
same,Ads^mut/Ads^wt (1.0 μM injection),[3],1.50
same,"Adsorption/binding to immobilized bilayers by DPI, % of wild type",[3],~ 150%
same,"Binding to immobilized bilayers, % of WT","[3]; printed ""for LUVs""",150%
same,"Binding to immobilized bilayers, % of WT","[3]; printed ""for SUVs""",158%
"M209D: α-TTP mutant, Met209 to Asp (helix A10) (protein, UniProt P49638 1-278, looked up, variant M209D) Alpha-tocopherol transfer …: MAEARSQPSAGPQLNALPDHSPLLQPGLAALRRRAREAGVPLAPLPLTDSFLLRFLRARDFDLDLAWRLLKNYYKWRAECPEISADLHPRSIIGLLKAGYHGVLRSRDPTGSKVLIYRIAHWDPKVFTAYDVFRVSLITSELIVQEVETQRNGIKAIFDLEGWQFSHAFQITPSVAKKIAAVLTDSFPLKVRGIHLINEPVIFHAVFSDIKPFLTEKIKERIHMHGNNYKQSLLQHFPDILPLEYGGEEFSMEDICQEWTNFIMKSEDYLSSISESIQ","Rate of NBD-Toc transfer to SUV, Rate",[1],0.047 ± 0.004 s⁻¹
same,Reduction of rate of transfer to SUVs,[1],63%
same,"Rate of NBD-Toc transfer to SUV, Rate^mut/Rate^wt",[1],37%
same,"Rate of NBD-Toc transfer to LUV, Rate",[2],0.013 ± 0.001 s⁻¹
same,"Rate of NBD-Toc transfer to LUV, Rate^mut/Rate^wt",[2],81%
same,Ads^mut/Ads^wt (0.50 μM injection),[3],0.39
same,Ads^mut/Ads^wt (1.0 μM injection),[3],0.42
same,Fold change in affinity,[3],1.2
"I202D/M209D: α-TTP double mutant (protein, UniProt P49638 1-278, looked up, variant I202D M209D) Alpha-tocopherol transfer …: MAEARSQPSAGPQLNALPDHSPLLQPGLAALRRRAREAGVPLAPLPLTDSFLLRFLRARDFDLDLAWRLLKNYYKWRAECPEISADLHPRSIIGLLKAGYHGVLRSRDPTGSKVLIYRIAHWDPKVFTAYDVFRVSLITSELIVQEVETQRNGIKAIFDLEGWQFSHAFQITPSVAKKIAAVLTDSFPLKVRGIHLINEPVDFHAVFSDIKPFLTEKIKERIHMHGNNYKQSLLQHFPDILPLEYGGEEFSMEDICQEWTNFIMKSEDYLSSISESIQ","Rate of NBD-Toc transfer to SUV, Rate^mut/Rate^wt",[1],11%
same,"Rate of NBD-Toc transfer to LUV, Rate",[2],0.008 ± 0.003 s⁻¹
same,"Rate of NBD-Toc transfer to LUV, Rate^mut/Rate^wt",[2],50%
same,Ads^mut/Ads^wt (0.50 μM injection),[3],0.13
same,Ads^mut/Ads^wt (1.0 μM injection),[3],0.07
same,Fold change in affinity,[3],10.9
"K211A: α-TTP mutant, surface Lys211 (helix A10) to Ala (protein, UniProt P49638 1-278, looked up, variant K211A) Alpha-tocopherol transfer …: MAEARSQPSAGPQLNALPDHSPLLQPGLAALRRRAREAGVPLAPLPLTDSFLLRFLRARDFDLDLAWRLLKNYYKWRAECPEISADLHPRSIIGLLKAGYHGVLRSRDPTGSKVLIYRIAHWDPKVFTAYDVFRVSLITSELIVQEVETQRNGIKAIFDLEGWQFSHAFQITPSVAKKIAAVLTDSFPLKVRGIHLINEPVIFHAVFSMIAPFLTEKIKERIHMHGNNYKQSLLQHFPDILPLEYGGEEFSMEDICQEWTNFIMKSEDYLSSISESIQ","Rate of NBD-Toc transfer to SUV, Rate",[1],0.105 ± 0.008 s⁻¹
same,"Rate of NBD-Toc transfer to SUV, Rate^mut/Rate^wt",[1],83%
same,"Rate of NBD-Toc transfer to LUV, Rate",[2],0.011 ± 0.001 s⁻¹
same,"Rate of NBD-Toc transfer to LUV, Rate^mut/Rate^wt",[2],69%
same,Ads^mut/Ads^wt (0.50 μM injection),[3],1.23
same,Ads^mut/Ads^wt (1.0 μM injection),[3],0.95
same,"Adsorption/binding to immobilized bilayers by DPI, % of wild type",[3],123%
